# Laboratory results: ChEMBL document CHEMBL1149822, “Synthesis, antimicrobial and anti-inflammatory activities of some 1,2,4-triazolo[3,4-b][1,3,4]thiadiazoles and 1,2,4-triazolo[3,4-b][1,3,4]thiadiazines bearing trichlorophenyl moiety” (2008)
# What was measured:
# Assay type in all cases: functional
# Escherichia coli [1] = assay: Antibacterial activity against Escherichia coli ATTC 25922 after 16 to 18 hrs by serial plate dilution method; settings: ATCC25922
# Procedure, shortened: (§1)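 Serial dilutions were made in Mueller-Hinton broth in tubes, adjusted to […] with phosphate buffer, and inoculated with a standardized bacterial suspension. Tubes were incubated at 37 °C for 16–18 h. MIC was taken as the lowest concentration with no visible growth.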
# Escherichia coli [2] = assay: microbe, parasite or virus in culture; settings: ATCC25922, read-out: IZ
# Klebsiella pneumoniae [3] = assay: Antibacterial activity against Klebsiella pneumoniae after 16 to 18 hrs by serial plate dilution method; procedure, shortened: as §1
# Klebsiella pneumoniae [4] = assay: microbe, parasite or virus in culture; settings: read-out: IZ
# Pseudomonas aeruginosa [5] = assay: Antibacterial activity against Pseudomonas aeruginosa ATTC 27853 after 16 to 18 hrs by serial plate dilution method; settings: ATCC27853; procedure, shortened: as §1
# Pseudomonas aeruginosa [6] = assay: microbe, parasite or virus in culture; settings: ATCC27853, read-out: IZ
# Staphylococcus aureus [7] = assay: Antibacterial activity against Staphylococcus aureus ATTC 25923 after 16 to 18 hrs by serial plate dilution method; procedure, shortened: as §1
# Staphylococcus aureus [8] = assay: Antibacterial activity against Staphylococcus aureus ATTC 25923 at […] ug/ml after 3 to 4 days; settings: read-out: IZ
# Talaromyces marneffei [9] = assay: Antifungal activity against Penicillium marneffei by serial plate dilution method
# Procedure, shortened: (§2)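 Agar of peptone 1 g, D-glucose 4 g and agar 2 g per 100 mL water, pH 5.7, was lawned with a fungal spore suspension in normal saline. The excess was decanted and plates were dried at 37 °C for 1 h. Wells were punched and compounds in DMSO were added, with a DMSO control. Plates were run in triplicate at 37 °C for 3–4 days, and the inhibition zone diameter was measured.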
# Talaromyces marneffei [10] = assay: Antifungal activity against Penicillium marneffei at […] ug/ml after 3 to 4 days; settings: read-out: IZ
# [11] = tested on: Trichophyton mentagrophytes; assay: Antifungal activity against Trichophyton mentagrophytes by serial plate dilution method
# [12] = tested on: Trichophyton mentagrophytes; assay: Antifungal activity against Trichophyton mentagrophytes at […] ug/ml after 3 to 4 days; settings: read-out: IZ
# Aspergillus flavus [13] = assay: Antifungal activity against Aspergillus flavus NCIM 524 by serial plate dilution method; procedure, shortened: as §2
# Aspergillus flavus [14] = assay: Antifungal activity against Aspergillus flavus NCIM 524 at […] ug/ml after 3 to 4 days; settings: read-out: IZ
# Aspergillus fumigatus [15] = assay: Antifungal activity against Aspergillus fumigatus NCIM 902 by serial plate dilution method
# Aspergillus fumigatus [16] = assay: Antifungal activity against Aspergillus fumigatus NCIM 902 at […] ug/ml after 3 to 4 days; settings: read-out: IZ
# Rattus norvegicus = assay: Antiinflammatory activity against carrageenan-induced paw oedema in albino rat at 50 mg/kg, po relative to control
# Procedure, shortened: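 Albino rats of 180–250 g were fasted 18 h and placed in groups of six. Samples were suspended in 2% w/v acacia mucilage, and the vehicle group served as control. 30 min after dosing, carrageenan (1 mg mL⁻¹, 0.1 mL) was injected subcutaneously into the right hind paw. Paw volume was measured immediately and at 3 h, and % oedema inhibition was calculated versus vehicle controls.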
# Pseudomonas aeruginosa [17] = assay: Antibacterial activity against Pseudomonas aeruginosa ATTC 27853 at 12 ug/ml after 3 to 4 days; settings: ATCC27853, read-out: IZ
# Procedure, shortened: (§3)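 Agar well diffusion. Plates were seeded with a bacterial suspension, the excess was decanted and plates were dried at 37 °C for 1 h. Wells were punched and compounds in DMSO were added, with DMSO wells as control. Plates were run in triplicate at 37 °C for 3–4 days and zones of inhibition were scored.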
# Klebsiella pneumoniae [18] = assay: Antibacterial activity against Klebsiella pneumoniae at 12 ug/ml after 3 to 4 days; settings: read-out: IZ; procedure, shortened: as §3
# Escherichia coli [19] = assay: Antibacterial activity against Escherichia coli ATTC 25922 at 12 ug/ml after 3 to 4 days; settings: ATCC25922, read-out: IZ; procedure, shortened: as §3
# Staphylococcus aureus [20] = assay: Antibacterial activity against Staphylococcus aureus ATTC 25923 at 12 ug/ml after 3 to 4 days; settings: read-out: IZ; procedure, shortened: as §3
# Talaromyces marneffei [21] = assay: Antifungal activity against Penicillium marneffei at 12 ug/ml after 3 to 4 days; settings: read-out: IZ; procedure, shortened: as §2
# [22] = tested on: Trichophyton mentagrophytes; assay: Antifungal activity against Trichophyton mentagrophytes at 12 ug/ml after 3 to 4 days; settings: read-out: IZ; procedure, shortened: as §2
# Aspergillus flavus [23] = assay: Antifungal activity against Aspergillus flavus NCIM 524 at 12 ug/ml after 3 to 4 days; settings: read-out: IZ; procedure, shortened: as §2
MIC (Escherichia coli [1]) [µg/mL],MIC (Klebsiella pneumoniae [3]) [µg/mL],MIC (Pseudomonas aeruginosa [5]) [µg/mL],MIC (Staphylococcus aureus [7]) [µg/mL],MIC (Talaromyces marneffei [9]) [µg/mL],MIC [11] [µg/mL],MIC (Aspergillus flavus [13]) [µg/mL],MIC (Aspergillus fumigatus [15]) [µg/mL],Structure (SMILES),zone of inhibition at 6.25 µg/mL (Escherichia coli [2]) [mm],zone of inhibition at 6.25 µg/mL (Klebsiella pneumoniae [4]) [mm],zone of inhibition at 6.25 µg/mL (Pseudomonas aeruginosa [6]) [mm],zone of inhibition at 6.25 µg/mL (Staphylococcus aureus [8]) [mm],zone of inhibition at 6.25 µg/mL (Talaromyces marneffei [10]) [mm],zone of inhibition at 6.25 µg/mL [12] [mm],zone of inhibition at 6.25 µg/mL (Aspergillus flavus [14]) [mm],zone of inhibition at 6.25 µg/mL (Aspergillus fumigatus [16]) [mm],inhibition in vivo at 50 mg/kg (Rattus norvegicus) [%],other results
6.25,6.25,6.25,6.25,6.25,6.25,6.25,6.25,COc1ccc(C2=Nn3c(nnc3-c3cc(Cl)cc(Cl)c3Cl)SC2)cc1,16,16,16,16,16,16,16,16,19.4,–
6.25,6.25,6.25,6.25,6.25,6.25,6.25,6.25,Clc1cc(Cl)c(Cl)c(-c2nnc3sc(-c4ccncc4Br)nn23)c1,16,16,16,16,16,16,16,16,19.4,–
6.25,6.25,6.25,6.25,6.25,6.25,6.25,6.25,NC(=O)c1cc(C2=Nn3c(nnc3-c3cc(Cl)cc(Cl)c3Cl)SC2)ccc1O,16,16,16,16,16,16,16,16,–,–
6.25,6.25,12,6.25,6.25,6.25,6.25,6.25,Clc1cc(Cl)c(Cl)c(-c2nnc3sc(-c4cccc5ncccc45)nn23)c1,16,16,–,16,16,16,16,16,9.67,zone of inhibition at 12 µg/mL (Pseudomonas aeruginosa [17]): 11 mm
6.25,12,12,6.25,6.25,6.25,6.25,6.25,Cc1ccc(C2=Nn3c(nnc3-c3cc(Cl)cc(Cl)c3Cl)SC2)cc1,16,–,–,16,16,16,16,16,19.4,zone of inhibition at 12 µg/mL (Klebsiella pneumoniae [18]): 11 mm; zone of inhibition at 12 µg/mL (Pseudomonas aeruginosa [17]): 11 mm
6.25,6.25,6.25,6.25,6.25,6.25,6.25,6.25,CSc1ccc(C2=Nn3c(nnc3-c3cc(Cl)cc(Cl)c3Cl)SC2)cc1,16,16,16,16,16,16,16,16,9.67,–
6.25,6.25,6.25,6.25,6.25,6.25,6.25,6.25,Clc1cc(Cl)c(Cl)c(-c2nnc3sc(-c4ccncc4)nn23)c1,16,16,16,16,16,16,16,16,11.3,–
6.25,6.25,6.25,6.25,6.25,6.25,6.25,6.25,Clc1cc(Cl)cc(-c2nn3c(-c4cc(Cl)cc(Cl)c4Cl)nnc3s2)c1,16,16,16,16,16,16,16,16,–,–
12,6.25,6.25,12,12,12,12,6.25,Clc1cc(Cl)c(Cl)c(-c2nnc3n2N=C(c2ccccc2)CS3)c1,–,16,16,–,–,–,–,16,–,zone of inhibition at 12 µg/mL (Escherichia coli [19]): 11 mm; zone of inhibition at 12 µg/mL (Staphylococcus aureus [20]): 11 mm; zone of inhibition at 12 µg/mL (Talaromyces marneffei [21]): 11 mm; zone of inhibition at 12 µg/mL [22]: 11 mm; zone of inhibition at 12 µg/mL (Aspergillus flavus [23]): 11 mm
12,6.25,6.25,12,6.25,12,12,6.25,Cc1ccc(-c2nn3c(-c4cc(Cl)cc(Cl)c4Cl)nnc3s2)cc1,–,16,16,–,16,–,–,16,22.6,zone of inhibition at 12 µg/mL (Escherichia coli [19]): 11 mm; zone of inhibition at 12 µg/mL (Staphylococcus aureus [20]): 11 mm; zone of inhibition at 12 µg/mL [22]: 11 mm; zone of inhibition at 12 µg/mL (Aspergillus flavus [23]): 11 mm
6.25,6.25,6.25,6.25,6.25,6.25,6.25,6.25,Clc1ccc(C2=Nn3c(nnc3-c3cc(Cl)cc(Cl)c3Cl)SC2)cc1,16,16,16,16,16,16,16,16,30.6,–
6.25,6.25,6.25,6.25,6.25,12,12,6.25,Clc1cc(Cl)c(Cl)c(-c2nnc3sc(COc4ccccc4)nn23)c1,16,16,16,16,16,–,–,16,–,zone of inhibition at 12 µg/mL [22]: 11 mm; zone of inhibition at 12 µg/mL (Aspergillus flavus [23]): 11 mm
